{"data": "Measured values pooled from the literature", "target": "Casein kinase I isoform gamma-2 (CSNK1G2, Homo sapiens, UniProt P78368)", "note": "Lines come from different studies, so protocols differ."}
{"Compound": "O=C(NCCCC1CCCCC1)c1ccc(CNC(=O)c2cnn(-c3ccccc3)c2C(F)(F)F)cc1", "observed": "cell-free assay", "technique": "competition with immobilised ligand", "tested at": "0.1 µM", "quantity": "remaining binding", "result": "96%"}
{"Compound": "CS(=O)(=O)Nc1cccc(-c2csc(NC(=O)CSc3nc4nccnc4c(=O)n3CCc3ccccc3)n2)c1", "observed": "enzyme activity", "action": "inhibitor", "tested at": "10 µM", "quantity": "inhibition", "result": "8%"}
{"Compound": "Cc1sc(C(=O)NC2COC2)cc1-n1cc(NC(=O)Nc2c(F)cccc2Cl)cn1", "observed": "enzyme activity", "action": "inhibitor", "tested at": "10 µM", "quantity": "remaining activity", "result": "104%"}
{"Compound": "COc1cc(Nc2cnc(C#N)c(O[C@H](C)CN(C)C)n2)ncc1-c1cnn(C)c1", "observed": "enzyme activity", "action": "inhibitor", "technique": "radiometric", "tested at": "1 µM", "quantity": "remaining activity", "result": "101%"}
{"Compound": "COc1cc2ncnc(Nc3ccc(Oc4ccccc4)c(C)c3C)c2cc1OC", "observed": "enzyme activity", "action": "inhibitor", "tested at": "1 µM", "quantity": "inhibition", "result": "1%"}
{"Compound": "COc1cc(Cl)c(C(=O)N[C@@H](CN[C@H]2CC[C@@H](N)CC2)Cc2ccc(C#N)cc2)cc1-c1ccc(CN[C@H](C)c2ccc(C)cc2)o1", "observed": "enzyme activity", "action": "inhibitor", "tested at": "1 µM", "quantity": "remaining activity", "result": "112%"}
{"Compound": "CN1CC(Oc2cnc(C#N)cc2-c2ccn3nc(NC(=O)C4CC4)cc3c2)C1", "observed": "enzyme activity", "action": "inhibitor", "tested at": "1 µM", "quantity": "inhibition", "result": "-2%"}
{"Compound": "NS(=O)(=O)c1cc(NC(=O)C2(c3ccccc3Cl)CC2)ccc1Oc1cccc(Cl)c1", "observed": "cell-free assay", "technique": "competition with immobilised ligand", "tested at": "1 µM", "quantity": "remaining binding", "result": "82%"}
{"Compound": "Cc1ccc(NC(=O)c2ccc(C)c(C(F)(F)F)c2)cc1C#Cc1nn(C2CCC(O)CC2)c2ncnc(N)c12 (stereo not shown)", "observed": "cell-free assay", "tested at": "10 µM", "quantity": "remaining signal", "result": "114%"}
{"Compound": "N#CCCc1ccc2c(c1)-c1[nH]c3ccc([N+](=O)[O-])cc3c1CC(=O)N2", "observed": "cell-free assay", "tested at": "0.5 µM", "quantity": "remaining signal", "result": "84.8%"}
{"Compound": "CNC(=O)c1cc(Oc2ccc(NC(=O)Nc3ccc(Cl)c(C(F)(F)F)c3)cc2)ccn1", "observed": "enzyme activity", "action": "inhibitor", "tested at": "10 µM", "quantity": "inhibition", "result": "-4%"}
{"Compound": "CCc1ccccc1C(=O)Nc1n[nH]c2c(C)c(F)c(C3C(C#N)=C(C)N(C)C(C)=C3C#N)cc12", "observed": "cell-free assay", "technique": "competition with immobilised ligand", "tested at": "1 µM", "quantity": "remaining binding", "result": "97%"}
{"Compound": "COc1cc(Nc2c(C#N)cnc3cc(OCCCN4CCN(C)CC4)c(OC)cc23)c(Cl)cc1Cl", "observed": "cell-free assay", "tested at": "0.5 µM", "quantity": "remaining signal", "result": "98.3%"}
{"Compound": "CC(C)(C)c1nc2c(s1)c1nc(N)ncc1c1ccc(NS(=O)(=O)c3c(F)cccc3F)c(F)c12", "observed": "enzyme activity", "action": "inhibitor", "technique": "radiometric", "tested at": "1 µM", "quantity": "remaining activity", "result": "104%"}
{"Compound": "NS(=O)(=O)c1cc(NC(=O)Cc2ccccc2)ccc1Oc1cccc(Cl)c1", "observed": "cell-free assay", "technique": "competition with immobilised ligand", "tested at": "1 µM", "quantity": "remaining binding", "result": "100%"}
{"Compound": "Cc1ccc(Nc2nccc(N(C)c3ccc4c(C)n(C)nc4c3)n2)cc1S(N)(=O)=O", "observed": "cell-free assay", "action": "inhibitor", "tested at": "0.5 µM", "quantity": "remaining signal", "result": "96.9%"}
{"Compound": "CCCOc1ccc([C@@H]2[C@@H](C(=O)O)[C@H](c3ccc4c(c3)OCO4)CN2CC(=O)Nc2c(CC)cccc2CC)cc1", "observed": "cell-free assay", "technique": "competition with immobilised ligand", "tested at": "1 µM", "quantity": "remaining binding", "result": "96%"}
{"Compound": "Cc1ccc(C(=O)Nc2ccc(CN3CCN(C)CC3)c(C(F)(F)F)c2)cc1C#Cc1cnc2cccnn12", "observed": "enzyme activity", "action": "inhibitor", "tested at": "23.5 nM", "quantity": "remaining activity", "result": "96%"}
{"Compound": "C[C@@H](c1cccc(C#N)c1)n1cc(Cl)cc(C(N)=O)c1=N", "observed": "cell-free assay", "technique": "competition with immobilised ligand", "tested at": "1 µM", "quantity": "remaining binding", "result": "100%"}
{"Compound": "O=C1Nc2ccc(Cl)cc2C1=Cc1cc(Cl)c(O)c(Cl)c1", "observed": "cell-free assay", "tested at": "0.5 µM", "quantity": "remaining signal", "result": "83.5%"}
{"Compound": "Nc1cnc(N2CCc3cc(S(=O)(=O)Nc4c(F)cc(Cl)cc4F)cc(N4CCCC4=O)c32)nc1", "observed": "cell-free assay", "technique": "competition with immobilised ligand", "tested at": "1 µM", "quantity": "remaining binding", "result": "88%"}
{"Compound": "Cc1cnc(NC2CCOCC2)nc1-n1cnc(C(=O)NC(CN)c2cc(F)cc(Cl)c2)c1 (stereo not shown)", "observed": "enzyme activity", "action": "inhibitor", "technique": "radiometric", "tested at": "1 µM", "quantity": "remaining activity", "result": "53%"}
